Where “and” joins values, the source holds several entries; their conditions need not be identical. Equal entries are not always repeated.
Columns and labels:
[1] = tested on: 17-71 canine B-cell lymphoma line; experiment: Annexin V-FITC/PI apoptosis detection by flow cytometry, 17-71 cells; format: cell-based
Procedure, shortened: (§1)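 Cells were seeded at 100,000 per well in fresh medium holding 0, 5, 10 or 20 µM test compound, alongside a vehicle control. They were exposed 24 or 48 h at 37 °C, 5% CO2. Apoptosis was read by Annexin V-FITC/PI staining and flow cytometry, in triplicate. Lines were kept as suspensions in DMEM with P/S, plus 10% FBS (17-71, GL-1) or 20% FBS (CA46). Time and concentration effects were tested by 2-way ANOVA with Tukey or Dunnett post hoc.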

[2] = tested on: GL-1 canine B-cell lymphoma line; experiment: Annexin V-FITC/PI apoptosis detection by flow cytometry, GL-1 cells; format: cell-based
Procedure, shortened: as §1

[3] = tested on: CA46 human B-cell lymphoma line; experiment: Annexin V-FITC/PI apoptosis detection by flow cytometry, CA46 cells; format: cell-based
Procedure, shortened: as §1

caspase-3 [4] = molecular target: T1, caspase-3 (Canis lupus familiaris, UniProt Q8MKI5); experiment: Caspase-3 colorimetric assay in cell lysate, 17-71 cells; format: cell-based, canine; conditions: 10 or 20 µM, incubation ≤ 4 hours
T1 sequence (Q8MKI5 29-277): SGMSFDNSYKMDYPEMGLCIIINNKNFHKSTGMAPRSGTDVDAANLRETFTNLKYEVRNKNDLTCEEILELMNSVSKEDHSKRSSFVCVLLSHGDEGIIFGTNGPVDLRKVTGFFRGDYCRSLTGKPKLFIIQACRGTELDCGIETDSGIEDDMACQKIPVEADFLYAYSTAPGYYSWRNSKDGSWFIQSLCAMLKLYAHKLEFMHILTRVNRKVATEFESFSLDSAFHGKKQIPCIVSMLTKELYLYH
Procedure, shortened: (§2)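 Lymphoma cells were exposed to 10 or 20 µM test compound for 0, 1, 2, 4, 24 and 48 h at 37 °C, 5% CO2; hour 0 served as vehicle control. Lysates from 2 million cells per time point went into a colorimetric caspase-3 assay read at 405 nm, run in duplicate. Time points were compared to control by one-way ANOVA with Dunnett's test.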

caspase-3 [5] = molecular target: T1, caspase-3; experiment: Caspase-3 colorimetric assay in cell lysate, GL-1 cells; format: cell-based, canine; conditions: 10 or 20 µM, incubation ≤ 4 hours
Procedure, shortened: as §2

caspase-3 [6] = molecular target: T2, caspase-3 (Homo sapiens, UniProt P42574); experiment: Caspase-3 colorimetric assay in cell lysate, CA46 cells; format: cell-based; conditions: 10 or 20 µM, incubation ≤ 4 hours
T2 sequence (P42574 29-277): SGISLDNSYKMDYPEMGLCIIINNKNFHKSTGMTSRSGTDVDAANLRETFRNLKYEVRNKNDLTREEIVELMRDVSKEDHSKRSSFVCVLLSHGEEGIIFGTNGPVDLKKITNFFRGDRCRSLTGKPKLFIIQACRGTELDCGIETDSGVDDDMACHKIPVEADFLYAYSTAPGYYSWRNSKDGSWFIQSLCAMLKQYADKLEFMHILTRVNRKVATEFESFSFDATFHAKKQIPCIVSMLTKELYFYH
Procedure, shortened: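 CA46 human B-cell lymphoma cells, grown in suspension in DMEM with 20% FBS and P/S at 37 °C, 5% CO2, were exposed to test compound at 10 or 20 µM for 0, 1, 2, 4, 24 and 48 h. Lysate from 2 million cells per time point was assayed with a colorimetric caspase-3 kit read at 405 nm, in duplicate. Activity was compared with vehicle-treated cells (hour 0) by one-way ANOVA and Dunnett's test.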

[7] = Pharmacokinetics after single IV bolus in healthy dogs; format: in vivo; conditions: dog
Procedure, shortened: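 Six healthy hound dogs, crossover design with two-week washout. Test compound was freshly made at 15 mg/ml in 2-hydroxypropyl-β-cyclodextrin/sterile water and given at 1.0 mg/kg as a 10-min IV bolus. Jugular plasma was taken at 0-720 min and 24 h and assayed by LC-ES/MS/MS (deuterated internal standard). AUC and AUMC were taken by linear trapezoid extrapolated to infinity; A and B came from a two-compartment fit by residuals; Cls = dose/AUC.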

[8] = Pharmacokinetics after single oral administration in healthy dogs; format: in vivo; conditions: dog; for AUC o-inf. / Cmax / F (absolute oral bioavailability) / Oral clearance / Tmax / t1/2 K10 (terminal elimination half-life): 1 mg/kg oral
Procedure, shortened: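 Same six dogs in crossover, two-week washout. Test compound in 2-hydroxypropyl-β-cyclodextrin/sterile water was given once at 1.0 mg/kg as a 5-min oral slurry. Plasma was sampled at 0, 15, 30, 45, 60, 120, 240, 480, 720 min and 24 h and quantified by LC-ES/MS/MS. A one-compartment absorption model gave K01 and K10, Cmax and Tmax; Clo = dose/AUC0-inf; F = AUC oral/AUC IV × dose ratio.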

[9] = Plasma concentration during 48-hour IV constant rate infusion in healthy dogs; format: in vivo; conditions: dog, IV CRI
[10] = Toxicity assessment of 48-hour IV constant rate infusion in healthy dogs; format: in vivo; conditions: dog
Procedure, shortened: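 Four healthy dogs from the kinetic study received IV test compound as a 10-min loading dose, then a constant-rate maintenance infusion for 48 h. […] Haematologic, non-haematologic and gastrointestinal effects were checked weekly for 4 weeks.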

[11] = 1 mg/kg IV, individual dogs A-F, 1 mg/kg

## C=CCc1cccc(/C=N/NC(=O)CN2CCN(Cc3ccccc3)CC2)c1O [PAC-1]
[1]; 48 hour, 20 µM
  cells staining only for Annexin-V-FITC (early apoptosis): approximately 70%
[1]; 48 hours, PAC-1 ≥ 10 µM
  apoptotic cells: ≥ 60%
[2]; 48 hour, 10 µM
  apoptosis: ~ 25%
[2]; 48 hours, 20 µM
  cells remaining viable: ~ 60%
[3]; 24 hour exposure
  fraction of apoptotic cells: 20–35%
[3]; 48 hour, 10 µM
  apoptosis: ≥ 50%
[3]; 48 hours, PAC-1 ≥10 µM
  cells undergone apoptosis: greater than 50%
caspase-3 [4]
  caspase-3 activity in cell lysate vs vehicle-treated control cells: failed to significantly increase
caspase-3 [5]
  caspase-3 activity in cell lysate vs vehicle-treated control cells: failed to significantly increase
caspase-3 [6]
  caspase-3 activity in cell lysate vs vehicle-treated control cells: failed to significantly increase
[7]; 1 mg/kg IV, Mean ± SD, n=6
  A (Y intercept, distribution phase): 1483.8 ± 723.0 ng/mL
  AUC0-inf: 1740 ± 309.6 ngxhr/ml
  AUMC0-inf: 4805 ± 1211 ngxhrxhr/ml
  B (Y intercept, elimination phase): 249.0 ± 172.9 ng/mL
  Cls (total body clearance): 9.578 ± 1.26 mL/min/kg
  Vdc (volume of distribution in central compartment): 0.678 ± 0.254 L/kg
  Vdss (volume of distribution at steady state): 1.643 ± 0.497 L/kg
  Vdβ (volume of distribution in terminal elimination phase): 2.698 ± 0.865 L/kg
  t1/2 β (terminal elimination half-life): 3.12 ± 0.67 h
[7]; [11]
  A (Y intercept, distribution phase): 1065 ng/mL and 2598 ng/mL and 908 ng/mL and 2199 ng/mL and 1119 ng/mL and 1014 ng/mL
  AUC0-inf: 1730 ngxhr/ml and 2339 ngxhr/ml and 1468 ngxhr/ml and 1645 ngxhr/ml and 1709 ngxhr/ml and 1549 ngxhr/ml
  AUMC0-inf: 4751 ngxhrxhr/ml and 6167 ngxhrxhr/ml and 3693 ngxhrxhr/ml and 3802 ngxhrxhr/ml and 4247 ngxhrxhr/ml and 6174 ngxhrxhr/ml
  B (Y intercept, elimination phase): 288 ng/ml and 584 ng/ml and 138 ng/ml and 176 ng/ml and 154 ng/ml (2×)
  Cls (total body clearance): 9.63 mL/min/kg and 7.13 mL/min/kg and 10 mL/min/kg and 10.1 mL/min/kg and 9.75 mL/min/kg and 10.8 mL/min/kg
  Vdc (volume of distribution in central compartment): 0.739 L/kg and 0.314 L/kg and 0.957 L/kg and 0.421 L/kg and 0.786 L/kg and 0.856 L/kg
  Vdss (volume of distribution at steady state): 1.587 L/kg and 1.127 L/kg and 1.715 L/kg and 1.405 L/kg and 1.454 L/kg and 2.574 L/kg
  Vdβ (volume of distribution in terminal elimination phase): 2.260 L/kg and 1.380 L/kg and 3.145 L/kg and 2.699 L/kg and 2.736 L/kg and 3.968 L/kg
  t1/2 β (terminal half-life): 2.71 h and 2.24 h and 3.20 h and 3.08 h and 3.24 h and 4.26 h
[7]; 1.0 mg/kg bolus IV, immediately following completion of infusion
  average peak plasma concentration: 2.8 ± 0.6 µM
[8]; 1.0 mg/kg oral
  time of average peak plasma concentration following ingestion: 45 min
[8]; Mean ± SD, n=6
  AUC o-inf.: 310.5 ± 158.5 ng/mL/h
  Cmax: 77.0 ± 37.5 ng/mL
  F (absolute oral bioavailability): 17.8 ± 9.5%
  Oral clearance: 136 ± 79.6 L/h
  Tmax: 0.84 ± 0.28 h
  t1/2 K10 (terminal elimination half-life): 2.08 ± 0.26 h
[8]; individual dogs A-F, 1 mg/kg
  AUC o-inf.: 271 ng/mL/h and 408 ng/mL/h and 117 ng/mL/h and 508 ng/mL/h and 145 ng/mL/h and 414 ng/mL/h
  Cmax: 63.9 ng/mL and 127 ng/mL and 31 ng/mL and 108 ng/mL and 43 ng/mL and 89 ng/mL
  F (absolute oral bioavailability): 16% and 17% and 8% (2×) and 31% and 27%
  Oral clearance: 137 L/h and 77 L/h and 236 L/h and 61 L/h and 230 L/h and 75 L/h
  Tmax: 1.09 h and 0.51 h and 0.90 h and 1.07 h and 0.45 h and 0.99 h
  t1/2 K10 (terminal elimination half-life): 2.02 h and 1.83 h and 1.86 h and 2.40 h and 1.97 h and 2.42 h
[9]; average LD 5.8 mg/kg and MD 2.3 mg/kg/hour, n=4
  plasma concentration after 6 hours of infusion: 10.7 ± 2.0 µM
[9]; following completion of the first 24 hours
  plateau plasma concentration: ~ 18 µM
[10]; 48-hour CRI, 4 week monitoring, n=4
  gastrointestinal toxicity: no clinically overt gastrointestinal toxicity
[10]; 48-hour CRI, Day 0
  ALT: 46.7 ± 34.1 U/L
  Calcium: 10.3 ± 0.1 mg/dL
  Creatinine: 0.9 ± 0.2 mg/dL
  Hematocrit: 53.0 ± 3.8%
  Lymphocyte: 1.9 ± 0.3 ×10^3
  Neutrophil: 5.4 ± 1.0 ×10^3
  Phosphorous: 3.7 ± 0.4 mg/dL
  Platelet: 1.9 ± 0.4 ×10^5
  WBC: 8.2 ± 1.5 ×10^3
[10]; 48-hour CRI, Day 7
  ALT: 57.0 ± 34.6 U/L
  Calcium: 10.5 ± 0.3 mg/dL
  Creatinine: 1.0 ± 0.3 mg/dL
  Hematocrit: 55.4 ± 1.3%
  Lymphocyte: 1.3 ± 0.2 ×10^3
  Neutrophil: 5.0 ± 0.5 ×10^3
  Phosphorous: 2.9 ± 0.9 mg/dL
  Platelet: 1.8 ± 0.3 ×10^5
  WBC: 7.0 ± 0.4 ×10^3
[10]; 48-hour CRI, Day 14
  ALT: 56.3 ± 46.7 U/L
  Calcium: 10.2 ± 0.4 mg/dL
  Creatinine: 0.9 ± 0.1 mg/dL
  Hematocrit: 49.3 ± 6.0%
  Lymphocyte: 1.9 ± 0.7 ×10^3
  Neutrophil: 4.3 ± 0.9 ×10^3
  Phosphorous: 3.6 ± 0.3 mg/dL
  Platelet: 2.0 ± 0.4 ×10^5
  WBC: 7.0 ± 0.4 ×10^3
[10]; 48-hour CRI, Day 21
  ALT: 49.7 ± 29.0 U/L
  Calcium: 10.4 ± 0.4 mg/dL
  Creatinine: 1.0 ± 0.2 mg/dL
  Hematocrit: 50.6 ± 3.4%
  Lymphocyte: 1.5 ± 0.2 ×10^3
  Neutrophil: 5.9 ± 0.3 ×10^3
  Phosphorous: 3.4 ± 0.4 mg/dL
  Platelet: 2.2 ± 0.8 ×10^5
  WBC: 8.4 ± 0.6 ×10^3
[10]; IV CRI, n=4
  tolerability of CRI giving ≥ 10 µM for ≥ 24 hours: well-tolerated by all dogs

Source: paper PMC3182491 (Investigational new drugs, 2010)
